In one test the test system is H6:s10:loop:GFP. Particulars: cited from earlier work.
Another test concerns s10• H6:s10:loop:GFP. The following applies: dark; cited from earlier work.
The test system of test [1] is truly truncated H6:GFP: loop:s11. The experiment in a line: Spontaneous dark reassembly with s11. The test is classed as binding. Particulars: 4 μM protein, 20 μM s11, dark. The gist of the method: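 Truncated protein made from intact GFP carrying a sacrificial loop: loop cut by proteolysis, then strand 11 stripped off in 6M Guanidinium-HCl. Protein separated from s11 peptide by size exclusion, refolded by rapid dilution into non-denaturing buffer, then thermally relaxed. 4 µM protein mixed with 20 µM s11 peptide without irradiation. Reassembly followed over time; second-order k reported in M-1s-1.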

The next test has as its system s10• H6:GFP: loop:s11. The experiment in a line: Displacement of bound s10 by excess s11. It is filed as binding. Particulars: excess s11 added to isolated complex; data not shown.
Another test relates to H6:GFP: loop:s11. Particulars: His-tag retained, cited from earlier work.
In another test the test system is H6:GFP: loop:s11•s11. Particulars: excess replacement peptide s11^222Q; cited from earlier work.

“Also recorded” adds a separate entry of the source. Like-named read-outs stand apart in the source and are kept apart here.

Take NHYLSTQSVLS [s10]: the “reassembly with s10 in the dark” value in the test with H6:s10:loop:GFP is on record as “readily reassembles”. The “spontaneous off-rate of strand 10” value in the test on s10• H6:s10:loop:GFP is reported as “very slow”.
On to HMVLLEFVTAA [s11], for which, in test [1], the “rate constant k of spontaneous reassembly with s11 in the dark” value is reported as 1.2 × 10^0 M^−1 s^−1. For the same sequence, the “displacement of bound s10” value with s10• H6:GFP: loop:s11 was “able to displace the bound s10, and light accelerates this process”. The “binding of s11 in the dark” value in the test with H6:GFP: loop:s11 (listed as native peptide) is on record as “unable to displace the H6 slotted into this groove until it is vacated following light activation”; in the test on H6:GFP: loop:s11 it was “unable to bind s11 in the dark; also recorded: does not rebind added synthetic strand 11 (s11) spontaneously in the dark”. For the same sequence, the “spontaneous off-rate of strand 11” value in the test on H6:GFP: loop:s11•s11 was “effectively zero”.

The record behind these values is PMC5815829 (Journal of the American Chemical Society, 2017).
